Among the data in ChEMBL document CHEMBL2424622, “Development of amino-pyrimidine inhibitors of c-Jun N-terminal kinase (JNK): kinase profiling guided optimization of a 1,2,3-benzotriazole lead” (Bioorg Med Chem Lett, 2013) are inhibition values, retold here.

For one assay, the target named is LIM domain kinase 1 (Homo sapiens, UniProt P53667). As to the kind of experiment: Competitive binding affinity to LIMK1 (unknown origin) at 10 uM in presence of ATP relative to control. An outline of the steps: (§1)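 In vitro ATP-site competition binding assay, part of profiling against a diverse panel of 128 kinases. Each compound was tested at a single concentration of 10 µM. Kinome selectivity was summarized as S15 selectivity scores.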

Assay [1] deals with T1, Ephrin type-A receptor 8 (Homo sapiens) (UniProt P29322).
T1 sequence (whole entry): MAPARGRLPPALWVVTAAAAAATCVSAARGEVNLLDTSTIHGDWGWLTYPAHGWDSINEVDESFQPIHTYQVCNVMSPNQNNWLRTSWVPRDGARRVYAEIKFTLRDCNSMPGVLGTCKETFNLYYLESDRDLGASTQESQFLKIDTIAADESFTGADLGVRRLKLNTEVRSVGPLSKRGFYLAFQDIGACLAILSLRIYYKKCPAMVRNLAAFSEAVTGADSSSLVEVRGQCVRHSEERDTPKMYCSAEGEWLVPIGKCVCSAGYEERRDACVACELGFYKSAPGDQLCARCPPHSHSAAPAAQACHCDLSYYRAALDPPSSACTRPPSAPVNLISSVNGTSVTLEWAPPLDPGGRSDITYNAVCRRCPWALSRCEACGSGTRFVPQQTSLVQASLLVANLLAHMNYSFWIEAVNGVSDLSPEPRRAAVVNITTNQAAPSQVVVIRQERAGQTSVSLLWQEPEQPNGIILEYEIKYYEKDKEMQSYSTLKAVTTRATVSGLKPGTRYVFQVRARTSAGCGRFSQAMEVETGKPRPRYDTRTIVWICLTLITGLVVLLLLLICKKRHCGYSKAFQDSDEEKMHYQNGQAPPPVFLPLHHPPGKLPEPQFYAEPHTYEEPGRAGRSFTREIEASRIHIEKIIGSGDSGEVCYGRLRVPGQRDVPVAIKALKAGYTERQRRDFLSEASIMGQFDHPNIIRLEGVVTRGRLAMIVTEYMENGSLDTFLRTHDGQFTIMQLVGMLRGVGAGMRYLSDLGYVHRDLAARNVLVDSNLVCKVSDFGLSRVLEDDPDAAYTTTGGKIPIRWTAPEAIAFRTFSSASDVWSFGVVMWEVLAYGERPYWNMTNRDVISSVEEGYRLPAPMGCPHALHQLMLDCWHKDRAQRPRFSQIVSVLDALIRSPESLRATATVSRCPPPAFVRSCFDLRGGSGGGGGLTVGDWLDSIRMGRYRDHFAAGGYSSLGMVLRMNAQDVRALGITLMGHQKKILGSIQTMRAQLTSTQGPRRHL
Briefly: Competitive binding affinity to EPHA8 (unknown origin) at 10 uM in presence of ATP relative to control. An outline of the steps: as §1

The target of assay [2] is Mitogen-activated protein kinase kinase kinase kinase 5 (Homo sapiens) (UniProt Q9Y4K4). Briefly: Competitive binding affinity to MAP4K5 (unknown origin) at 10 uM in presence of ATP relative to control. In short, it runs like this: as §1
Assay [3] concerns the target Serine/threonine-protein kinase PAK 3 (Homo sapiens) (UniProt O75914). As to the kind of experiment: Competitive binding affinity to PAK3 (unknown origin) at 10 uM in presence of ATP relative to control. In short, it runs like this: (§2)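 In vitro ATP-site competition binding assay across a diverse panel of 128 kinases, with compound tested at a single concentration. Kinase selectivity scores (S15) were calculated from the panel profiles.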

Assay [4] has as its target Angiopoietin-1 receptor (Homo sapiens) (UniProt Q02763). As to the kind of experiment: Competitive binding affinity to TIE2 (unknown origin) at 10 uM in presence of ATP relative to control. An outline of the steps: as §2
Assay [5] deals with STE20-like serine/threonine-protein kinase (Homo sapiens) (UniProt Q9H2G2). Briefly: Competitive binding affinity to SLK (unknown origin) at 10 uM in presence of ATP relative to control. In short, it runs like this:
as §2

Assay [6] addresses Ribosomal protein S6 kinase alpha-2 (Homo sapiens) (UniProt Q15349). Briefly: Competitive binding affinity to RPS6KA2 kinase domain 1 (unknown origin) at 10 uM in presence of ATP relative to control. An outline of the steps: (§3)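 In vitro ATP-site competition binding assay across a diverse panel of 128 kinases, with each compound tested at a single concentration. Kinase binding is expressed relative to control.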

Assay [7] has as its target Tyrosine-protein kinase CSK (Homo sapiens) (UniProt P41240). As to the kind of experiment: Competitive binding affinity to CSK (unknown origin) at 10 uM in presence of ATP relative to control.
The target of assay [8] is Casein kinase I isoform gamma-1 (Homo sapiens) (UniProt Q9HCP0). As to the kind of experiment: Competitive binding affinity to CSNK1G1 (unknown origin) at 10 uM in presence of ATP relative to control.
Sequence of Casein kinase I isoform gamma-1 (Homo sapiens) (Q9HCP0 whole entry, looked up, canonical isoform): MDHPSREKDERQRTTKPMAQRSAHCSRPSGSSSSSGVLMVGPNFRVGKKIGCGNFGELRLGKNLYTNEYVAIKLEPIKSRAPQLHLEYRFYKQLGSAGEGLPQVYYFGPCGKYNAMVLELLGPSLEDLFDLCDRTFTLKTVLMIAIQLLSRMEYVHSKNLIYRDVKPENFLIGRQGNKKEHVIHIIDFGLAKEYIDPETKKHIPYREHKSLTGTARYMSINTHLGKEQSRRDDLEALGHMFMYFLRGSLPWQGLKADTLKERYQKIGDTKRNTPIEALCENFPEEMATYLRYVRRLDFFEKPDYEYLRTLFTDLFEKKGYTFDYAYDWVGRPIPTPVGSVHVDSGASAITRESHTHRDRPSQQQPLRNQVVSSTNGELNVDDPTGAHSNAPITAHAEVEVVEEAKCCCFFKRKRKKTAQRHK
Assay [9] addresses Mitogen-activated protein kinase 9 (Homo sapiens, UniProt P45984). As to the kind of experiment: Competitive binding affinity to JNK2 (unknown origin) at 10 uM in presence of ATP relative to control. In short, it runs like this:
as §3

Assay [10] concerns the target Focal adhesion kinase 1 (Homo sapiens) (UniProt Q05397). As to the kind of experiment: Competitive binding affinity to PTK2 (unknown origin) at 10 uM in presence of ATP relative to control. An outline of the steps: as §2

Sequence of Tyrosine-protein kinase CSK (Homo sapiens) (P41240 2-450 limits assumed): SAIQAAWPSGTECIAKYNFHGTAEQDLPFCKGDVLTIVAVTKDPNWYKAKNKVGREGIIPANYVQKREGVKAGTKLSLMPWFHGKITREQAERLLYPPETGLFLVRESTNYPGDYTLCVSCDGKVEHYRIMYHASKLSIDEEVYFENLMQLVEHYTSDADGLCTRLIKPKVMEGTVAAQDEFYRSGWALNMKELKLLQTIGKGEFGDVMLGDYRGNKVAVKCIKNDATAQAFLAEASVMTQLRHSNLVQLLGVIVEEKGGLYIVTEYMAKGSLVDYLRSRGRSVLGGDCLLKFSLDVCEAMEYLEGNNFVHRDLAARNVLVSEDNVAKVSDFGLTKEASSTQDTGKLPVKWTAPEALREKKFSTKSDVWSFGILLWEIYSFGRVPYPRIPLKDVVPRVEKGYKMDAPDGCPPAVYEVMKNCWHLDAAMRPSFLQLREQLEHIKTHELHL
Sequence of Mitogen-activated protein kinase 9 (P45984 whole entry, looked up): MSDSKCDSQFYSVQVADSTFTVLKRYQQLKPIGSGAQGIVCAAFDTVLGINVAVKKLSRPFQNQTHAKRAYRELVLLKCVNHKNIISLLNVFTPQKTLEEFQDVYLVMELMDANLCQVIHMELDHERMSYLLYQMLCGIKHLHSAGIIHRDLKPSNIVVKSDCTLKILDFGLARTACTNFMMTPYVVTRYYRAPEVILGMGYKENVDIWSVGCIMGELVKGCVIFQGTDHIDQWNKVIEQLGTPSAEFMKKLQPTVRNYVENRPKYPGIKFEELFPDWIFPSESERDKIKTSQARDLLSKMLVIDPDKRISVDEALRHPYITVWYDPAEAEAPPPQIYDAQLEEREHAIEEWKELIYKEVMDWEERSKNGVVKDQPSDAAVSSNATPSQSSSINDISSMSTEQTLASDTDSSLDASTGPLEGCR
Sequence of Serine/threonine-protein kinase PAK 3 (Homo sapiens) (O75914 whole entry, looked up): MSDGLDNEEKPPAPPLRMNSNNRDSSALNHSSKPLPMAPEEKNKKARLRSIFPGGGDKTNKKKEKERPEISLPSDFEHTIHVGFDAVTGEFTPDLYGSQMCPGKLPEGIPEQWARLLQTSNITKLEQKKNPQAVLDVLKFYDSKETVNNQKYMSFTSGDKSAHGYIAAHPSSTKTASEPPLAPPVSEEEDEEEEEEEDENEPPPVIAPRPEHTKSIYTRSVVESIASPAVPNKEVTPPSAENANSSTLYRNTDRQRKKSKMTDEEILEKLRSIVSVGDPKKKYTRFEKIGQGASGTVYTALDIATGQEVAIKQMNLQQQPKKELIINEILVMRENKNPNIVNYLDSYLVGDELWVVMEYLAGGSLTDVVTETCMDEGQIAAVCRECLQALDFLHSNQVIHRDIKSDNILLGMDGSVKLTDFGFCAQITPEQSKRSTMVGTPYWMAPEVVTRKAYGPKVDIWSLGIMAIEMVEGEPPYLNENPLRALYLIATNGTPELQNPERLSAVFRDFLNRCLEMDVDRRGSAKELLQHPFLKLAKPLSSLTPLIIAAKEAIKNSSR
Sequence of Focal adhesion kinase 1 (Homo sapiens) (Q05397 2-1052 limits assumed): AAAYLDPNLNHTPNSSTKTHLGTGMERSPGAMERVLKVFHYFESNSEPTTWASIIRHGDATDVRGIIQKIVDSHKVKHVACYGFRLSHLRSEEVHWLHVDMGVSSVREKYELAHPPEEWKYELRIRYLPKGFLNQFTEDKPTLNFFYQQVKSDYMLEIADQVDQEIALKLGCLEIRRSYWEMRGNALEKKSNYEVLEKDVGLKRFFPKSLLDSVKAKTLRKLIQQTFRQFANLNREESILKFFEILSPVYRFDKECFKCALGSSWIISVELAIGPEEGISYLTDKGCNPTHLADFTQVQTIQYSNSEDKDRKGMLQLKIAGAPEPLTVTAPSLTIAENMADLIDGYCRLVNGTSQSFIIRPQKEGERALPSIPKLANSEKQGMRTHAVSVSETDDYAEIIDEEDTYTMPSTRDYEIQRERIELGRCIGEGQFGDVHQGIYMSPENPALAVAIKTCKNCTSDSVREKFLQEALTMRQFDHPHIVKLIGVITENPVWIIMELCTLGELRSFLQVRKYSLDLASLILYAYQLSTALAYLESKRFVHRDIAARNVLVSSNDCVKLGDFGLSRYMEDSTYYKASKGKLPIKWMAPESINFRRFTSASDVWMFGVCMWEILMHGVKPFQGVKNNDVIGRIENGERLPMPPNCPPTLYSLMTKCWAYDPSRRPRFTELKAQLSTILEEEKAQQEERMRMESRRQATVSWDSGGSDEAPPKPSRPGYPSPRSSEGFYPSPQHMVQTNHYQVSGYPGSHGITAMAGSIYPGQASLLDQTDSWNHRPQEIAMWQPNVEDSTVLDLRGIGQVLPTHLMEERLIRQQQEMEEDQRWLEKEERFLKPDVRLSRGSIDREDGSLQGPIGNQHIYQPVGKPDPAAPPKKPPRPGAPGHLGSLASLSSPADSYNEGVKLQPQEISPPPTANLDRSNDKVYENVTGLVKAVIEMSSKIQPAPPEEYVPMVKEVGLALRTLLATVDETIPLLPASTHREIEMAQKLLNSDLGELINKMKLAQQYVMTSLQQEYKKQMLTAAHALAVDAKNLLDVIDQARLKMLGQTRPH
Sequence of Ribosomal protein S6 kinase alpha-2 (Homo sapiens) (Q15349 whole entry, the tested form may be a part): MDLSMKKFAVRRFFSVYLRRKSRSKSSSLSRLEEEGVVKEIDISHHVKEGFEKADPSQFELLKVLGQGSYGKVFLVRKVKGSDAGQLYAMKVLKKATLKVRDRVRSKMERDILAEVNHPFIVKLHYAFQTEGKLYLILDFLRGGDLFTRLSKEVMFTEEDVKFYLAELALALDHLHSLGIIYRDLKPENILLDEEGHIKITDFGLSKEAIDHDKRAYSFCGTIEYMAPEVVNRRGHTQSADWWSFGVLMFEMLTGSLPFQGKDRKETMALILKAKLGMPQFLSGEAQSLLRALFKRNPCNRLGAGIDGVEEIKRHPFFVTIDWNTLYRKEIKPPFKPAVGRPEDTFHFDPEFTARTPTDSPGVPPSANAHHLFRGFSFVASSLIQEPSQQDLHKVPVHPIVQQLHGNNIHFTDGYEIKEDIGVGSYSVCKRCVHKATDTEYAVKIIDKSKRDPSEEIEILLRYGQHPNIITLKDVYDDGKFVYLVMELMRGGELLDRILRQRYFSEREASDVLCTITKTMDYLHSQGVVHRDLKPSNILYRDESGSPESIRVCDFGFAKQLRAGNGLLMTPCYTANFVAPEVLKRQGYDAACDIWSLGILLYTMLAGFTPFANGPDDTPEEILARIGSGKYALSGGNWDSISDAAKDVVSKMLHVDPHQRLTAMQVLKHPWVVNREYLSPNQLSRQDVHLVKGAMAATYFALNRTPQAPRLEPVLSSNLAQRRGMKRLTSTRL
Sequence of STE20-like serine/threonine-protein kinase (Homo sapiens) (Q9H2G2 whole entry, looked up): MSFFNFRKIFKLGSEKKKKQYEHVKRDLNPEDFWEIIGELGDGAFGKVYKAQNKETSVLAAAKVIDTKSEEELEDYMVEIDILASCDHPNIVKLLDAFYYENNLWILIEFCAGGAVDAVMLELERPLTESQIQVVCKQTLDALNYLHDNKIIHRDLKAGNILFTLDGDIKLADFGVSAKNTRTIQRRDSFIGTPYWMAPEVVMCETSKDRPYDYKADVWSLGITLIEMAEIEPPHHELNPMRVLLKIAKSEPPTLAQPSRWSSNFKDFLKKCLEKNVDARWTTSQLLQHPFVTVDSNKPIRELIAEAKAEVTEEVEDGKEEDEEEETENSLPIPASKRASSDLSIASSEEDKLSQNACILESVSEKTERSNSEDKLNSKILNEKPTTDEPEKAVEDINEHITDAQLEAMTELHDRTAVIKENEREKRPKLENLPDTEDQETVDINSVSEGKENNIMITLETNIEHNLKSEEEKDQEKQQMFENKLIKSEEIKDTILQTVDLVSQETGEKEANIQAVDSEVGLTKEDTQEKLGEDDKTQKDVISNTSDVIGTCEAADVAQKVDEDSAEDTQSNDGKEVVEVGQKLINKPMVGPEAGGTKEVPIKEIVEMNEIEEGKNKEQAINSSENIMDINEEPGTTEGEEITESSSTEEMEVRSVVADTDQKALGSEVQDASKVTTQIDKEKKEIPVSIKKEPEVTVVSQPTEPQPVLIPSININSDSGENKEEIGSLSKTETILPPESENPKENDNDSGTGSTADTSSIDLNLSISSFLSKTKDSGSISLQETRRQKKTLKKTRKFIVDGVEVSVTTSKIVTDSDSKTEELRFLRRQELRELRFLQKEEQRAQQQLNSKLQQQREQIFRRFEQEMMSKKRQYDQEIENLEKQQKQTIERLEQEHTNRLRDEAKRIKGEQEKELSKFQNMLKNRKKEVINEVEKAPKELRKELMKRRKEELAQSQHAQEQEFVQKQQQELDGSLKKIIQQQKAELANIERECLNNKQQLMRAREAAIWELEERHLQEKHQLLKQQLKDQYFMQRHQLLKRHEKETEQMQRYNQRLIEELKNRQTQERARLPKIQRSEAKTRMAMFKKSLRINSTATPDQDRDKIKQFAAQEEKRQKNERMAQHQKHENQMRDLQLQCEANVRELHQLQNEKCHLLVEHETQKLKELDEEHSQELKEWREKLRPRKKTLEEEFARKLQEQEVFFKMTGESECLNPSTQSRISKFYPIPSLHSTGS

Consider `O=C([C@H]1CC[C@H](Nc2nccc(-n3nnc4ccccc43)n2)CC1)N1CCOCC1`, for which the inhibition (commonly the percentage by which the read-out fell short of the control) on LIM domain kinase 1 is 78%; in [1] it was under 50%; in assay [2] it was under 50%; in assay [3], under 50%; in assay [4], under 50%; in [5] it was under 50%. In addition, the inhibition is 100% in assay [6]; under 50% in [7]; 75% in assay [8]; 98% in [9]; under 50% in assay [10].

For the compound `CS(=O)(=O)CCCOc1cccc2c1ccn2-c1ccnc(N[C@H]2CC[C@H](C(=O)N3CCC(O)CC3)CC2)n1`, the inhibition (at LIM domain kinase 1; in assay [9]) was over 85% in each case.

For `O[C@H]1CC[C@H](Nc2nccc(-n3ccc4ccccc43)n2)CC1`, the inhibition at LIM domain kinase 1 is 77%; in assay [1], under 50%; in [2], under 50%; in assay [3], under 50%; in [4] it was under 50%; in assay [5] it was under 50%. The inhibition in [6] was under 50%; in assay [7], under 50%; in assay [8] it was under 50%; in assay [9], 99%; in assay [10] it was under 50%.

As for `O[C@H]1CC[C@H](Nc2nccc(-n3ncc4ccccc43)n2)CC1`, the inhibition was 88% at LIM domain kinase 1; under 50% in assay [1]; under 50% in [2]; 75% in [3]; under 50% in assay [4]; under 50% in assay [5]. Also, the inhibition in [6] was 73%; in assay [7] it was under 50%; in assay [8], under 50%; in [9], 99%; in assay [10], under 50%.

For the compound `O[C@H]1CC[C@H](Nc2nccc(-c3n[nH]c4ccccc34)n2)CC1`, the inhibition was 96% at LIM domain kinase 1; under 50% in assay [1]; 99% in [2]; 99% in assay [3]; under 50% in [4]; 99% in [5]. Also, the inhibition is 99% in [6]; under 50% in [7]; 92% in assay [8]; 93% in assay [9]; 85% in [10].

Turning to `N[C@H]1CC[C@H](Nc2nccc(-n3nnc4ccccc43)n2)CC1`, the inhibition was under 50% at LIM domain kinase 1; under 50% in [1]; under 50% in assay [2]; 90% in [3]; under 50% in assay [4]; under 50% in [5]. Also, the inhibition in assay [6] is 91%; in [7] it was under 50%; in assay [8] it was 100%; in assay [9] it was 100%; in [10] it was under 50%.

Take `O[C@H]1CC[C@H](Nc2nccc(-n3nnc4ccccc43)n2)CC1`: the inhibition was 87% at LIM domain kinase 1; under 50% in assay [1]; under 50% in [2]; 76% in assay [3]; under 50% in assay [4]; under 50% in [5]. In addition, the inhibition in [6] was 95%; in [7], under 50%; in assay [8], 97%; in [9], 99%; in assay [10], under 50%.
